# Screening data from PubChem BioAssay.
# MrgX1 PAM: allosterically activates human MrgX1 receptor signaling. MrgX1-HEK293, Fluo-4 calcium flux, FDSS; active compounds read high. B-score at 10 µM. hit rate 0.63% among 310,000. AID 588675;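 active = plate-corrected calcium response at least 3 library SD above typical, normal starting fluorescence, not activating the receptor alone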;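 note: compound read alongside a low EC10 to EC30 dose of BAM8-22 agonist; peak minus trough fluorescence over baseline measured at the second addition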
# Target sequence (Q96LB2 whole entry, looked up): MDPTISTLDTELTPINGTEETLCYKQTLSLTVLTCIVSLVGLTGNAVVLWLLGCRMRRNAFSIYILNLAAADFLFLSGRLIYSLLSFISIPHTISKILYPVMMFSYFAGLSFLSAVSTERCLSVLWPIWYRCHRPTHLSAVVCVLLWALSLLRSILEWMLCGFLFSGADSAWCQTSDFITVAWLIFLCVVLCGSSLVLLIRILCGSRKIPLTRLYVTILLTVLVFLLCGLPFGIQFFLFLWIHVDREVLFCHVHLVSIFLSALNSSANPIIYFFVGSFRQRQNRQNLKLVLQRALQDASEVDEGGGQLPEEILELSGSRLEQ
# RGS4 pot: potentiators or activators of RGS4; AID 463111; HEK293 M3R/inducible RGS4, carbachol calcium flux Fluo4; active compounds read low; B-score at 10 µM; hit rate 0.92% among 310,000;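 active = B-score of the integrated calcium signal more than 4 SD below the library mean, with starting fluorescence not abnormally high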;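 note: negative B-score means reduced calcium response which marks RGS4 activation or potentiation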
#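 Material: M3R-expressing HEK293 line, RGS4 induced by doxycycline | Schedule: Overnight RGS4 induction, 30 min dye load 37 °C, 20 min compound RT | Measured by: Fluo4 fluorescence kinetic imaging of calcium | Read-out: Integrated calcium ratio converted to B score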
# MrgX1 antagonist: human MrgX1 receptor antagonism, primary screen | MRGX1-HEK293 calcium flux, Fluo-4, BAM8-22 antagonism; active compounds read low | hit rate 1.3% among 310,000 | B-score at 10 µM | Q96LB2;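 active = calcium-response B-score plate-corrected more than 3 library SD below zero, starting fluorescence within 5 deviations, no agonist response on first addition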;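 note: peak minus trough fluorescence over baseline after final BAM8-22 challenge near maximal dose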
# RGS4 block: inhibitors of human RGS4 | P49798 | HEK293 M3R/RGS4 inducible, Fluo-4 calcium flux; active compounds read high; triggered by carbachol at its EC20 | B-score at 10 µM | hit rate 0.45% among 310,000;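 active = B-score, a plate-corrected calcium signal, over three deviations above library mean, with baseline fluorescence within five deviations of library mean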;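 note: RGS4 expression induced by doxycycline in cells with stable M3 receptor; B-score is computed from the integrated fluorescence ratio over baseline after carbachol; higher B-score means a larger calcium signal and so more RGS4 inhibition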
# Target sequence (P49798 whole entry, looked up): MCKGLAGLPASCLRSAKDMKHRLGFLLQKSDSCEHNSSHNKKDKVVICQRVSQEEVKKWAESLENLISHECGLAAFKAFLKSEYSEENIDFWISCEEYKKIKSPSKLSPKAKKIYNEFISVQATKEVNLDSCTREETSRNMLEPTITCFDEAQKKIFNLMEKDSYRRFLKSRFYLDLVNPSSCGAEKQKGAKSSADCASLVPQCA
# MrgX1 ag: agonists of human MrgX1 receptor | hit rate 0.44% among 310,000 | MrgX1-HEK293 cells, Fluo-4 calcium fluorescence, agonist mode; active compounds read high | Q96LB2 | B-score at 10 µM;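 active = calcium response B-score plate-corrected fluorescence ratio at least 3 library SD, with starting fluorescence B-score inside 5 SD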
#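 Material – MrgX1-expressing HEK293 cells · Input – 15,000 cells seeded per well · Dosing – compound as first of three additions · Times – overnight seeding, then 1 h dark dye loading · Measured by – kinetic Fluo-4 NW fluorescence of intracellular calcium · Read-out – B-scored fluorescence response ratio · Benchmarks – positive and negative control wells on each plate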
# RGS4 inh valid: validation of RGS4 inhibitors; calcium response, % at 10 µM; shares compounds with RGS4 block; HEK293 M3R/RGS4, carbachol calcium Fluo-4 fluorescence; carbachol added at its EC20; 0 = buffer wells, 100 = carbachol control; hit rate 65% among 1,700; AID 492999;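 active = duplicate-averaged calcium response above the buffer-only control mean plus 5 SD of those controls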;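 note: integrated fluorescence ratio F max minus min over baseline F0; higher response in RGS4-induced cells means RGS4 inhibition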
# RGS4 uninduced: checks RGS4 inhibitor effects in non-induced HEK293 M3R cells; shares compounds with RGS4 block; carbachol calcium Fluo-4; submaximal (EC20) carbachol stimulus; buffer wells 0%, carbachol control wells 100%; activity (percent), % at 10 µM; hit rate 20% among 1,900; AID 493000; call rule not given here;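 note: RGS4 induction absent so cells express M3R without RGS4; higher means more calcium signal and flags a non-specific hit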
# RGS4 inh ctr2: second RGS4 inhibitor counter-screen in uninduced cells lacking carbachol; shares compounds with RGS4 block; HEK293 M3R/RGS4 non-induced, Fluo-4 calcium, no carbachol; normalised: buffer wells 0%, carbachol wells 100%; calcium response (agonist-mode artifact), % at 10 µM; hit rate 22% among 1,900; AID 493001;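 active = duplicate-averaged calcium rise in uninduced cells above buffer wells' mean plus 5 SD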
# MrgX1 ant reconf: reconfirmed antagonist of human MrgX1 receptor signaling | shares compounds with MrgX1 antagonist | MrgX1-HEK293, BAM8-22 calcium flux, Fluo-4; active compounds read low | remaining BAM8-22 calcium response % of control (active compounds read low), % at 10 µM | hit rate 19% among 2,300 | AID 602420;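 active = remaining agonist calcium response no higher than 100% minus 3 SD of agonist-only control wells, with starting fluorescence near control levels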;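 note: agonist BAM8-22 given at a near maximal EC90 to ECmax level; peak minus minimum fluorescence divided by baseline after agonist addition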
# HEK293 Ca flux: counter-screen for MrgX1 antagonists: effect in parental HEK293 cells | shares compounds with MrgX1 antagonist | Fluo-4 calcium fluorescence, FDSS | fluorescence ratio F(max-min)/F0 at 10 µM | hit rate 2% among 4,000 | AID 624111;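 active = duplicate-averaged calcium fluorescence ratio at least three times the standard deviation of buffer wells, a nonspecific response in parental cells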
# HEK293 Ca counter: MrgX1 allosteric activator counter-screen hit in parental HEK293 cells; shares compounds with MrgX1 antagonist; parental HEK293 calcium flux, Fluo-4 fluorescence ratio; active compounds read high; fluorescence ratio F(max-min)/F0 at 10 µM; hit rate 0.4% among 4,000;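 active = calcium fluorescence ratio, averaged over duplicates, at least 3 SD of the buffer-well ratio, meaning a nonspecific response in receptor-free cells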;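 note: untransfected parental HEK293 lacking MrgX1 used as counterscreen for MrgX1 allosteric activators; fluorescence change taken during the second addition on a kinetic imager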
# HEK293 Ca cntr2: counter-screen for MrgX1 activators: effect in parental HEK293 cells | fluorescence ratio F(max-min)/F0 at 10 µM | Fluo-4 calcium fluorescence (FDSS); active compounds read high | shares compounds with MrgX1 antagonist | hit rate 8.7% among 4,000;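 active = calcium fluorescence ratio at least three times the spread of buffer wells, meaning a non-specific response in parental cells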
# Numbers stand for hits; . = inactive; / = no result shown. Compounds with a hit are over-represented: about 3.5% of the library has one in this group of screens.
SMILES,MrgX1 PAM,RGS4 pot,MrgX1 antagonist,RGS4 block,MrgX1 ag,RGS4 inh valid,RGS4 uninduced,RGS4 inh ctr2,others
O=C(N/N=C/c1ccc(O)cc1O)/C(=C/c1ccccc1)CCO,.,.,.,9.64,.,53.0%,37.5%,.,
C[C@]12C(=O)N(c3cccc(Cl)c3)C(=O)N1[C@H]1c3ccccc3OC[C@@H]1[C@H]2c1ccccc1,.,.,-5.97,5.96,.,16.0%,.,.,
Cc1cc2c(c(SCC(=O)N(C)c3ccccc3)n1)C(=O)OC2,.,.,.,.,.,/,/,/,
CC(=O)Nc1ccc(CC(=O)NCCC(c2ccccc2)c2ccccc2)cc1,.,.,.,.,.,/,/,/,
COc1cc(/C=C2/C(=O)ON=C2c2ccccc2)ccc1O,.,.,.,11,28,38%,.,97%,
CN(C)CCCn1c(SCC(=O)Nc2nc(-c3cccc(Br)c3)cs2)nc2ccccc2c1=O,.,.,.,.,.,/,/,/,
CCC(C)(C(=O)NC1CCCC1)N(Cc1cccs1)C(=O)c1ccccn1 (centres undefined),.,.,.,.,.,/,/,/,
O=C(CN1C(=O)C2C3c4ccccc4C(c4ccccc43)C2C1=O)Nc1cccc(C(=O)O)c1 (centres undefined),.,.,.,.,.,/,/,/,
Cc1cc(C)c(NC(=O)CCCCCNC2CCCCC2)c(C)c1,.,.,.,.,.,/,/,/,
O=C(/C=C/c1cccc([N+](=O)[O-])c1)c1ccc([N+](=O)[O-])o1,.,.,.,12.8,.,30.0%,.,.,
O=S(CC1CC1(Cl)Cl)CC1CC1(Cl)Cl (centres undefined),.,.,.,.,.,/,/,/,
CCOC(=O)[C@@H]1[C@H]2COc3ccccc3[C@@H]2N2C(=O)N(c3ccc(Cl)cc3)C(=O)[C@@]12C,.,.,-8.06,.,.,.,.,.,MrgX1 ant reconf=.;HEK293 Ca flux=.;HEK293 Ca counter=.;HEK293 Ca cntr2=.
CC1=NOC(=O)/C1=C/c1ccc(O)cc1,.,.,.,5.8,.,12%,.,.,
O=c1[nH]c(NCCO)nc2c1C1(CCCC1)Cc1ccccc1-2,.,.,.,8.4,.,43%,70%,22%,
CN(C)c1ccc(/C=N/Nc2cccc(C(=O)O)c2)cc1,.,.,.,.,.,/,/,/,
Cc1cccc(/C=C/C(=O)c2ccc([N+](=O)[O-])o2)c1,.,.,.,6.97,.,19.5%,.,8.5%,
C=C(C)C1(O)OC(=O)C=C1OC (centres undefined),.,.,.,7.8,.,9.0%,.,.,
CNC(=S)Nc1ccc(N2CCN(c3ccc(C(F)(F)F)cn3)CC2)nc1,.,.,.,.,.,/,/,/,
